Test results reported in ChEMBL document CHEMBL4130635, “2,4-Diaminoquinazolines as Dual Toll-like Receptor (TLR) 7/8 Modulators for the Treatment of Hepatitis B Virus” (J Med Chem, 2018).

What was measured:
[1] = target: T1, Toll-like receptor 8 (Homo sapiens) (UniProt Q9NR97); assay: Agonist activity at human TLR8 expressed in HEK293 cells assessed as induction of receptor activation incubated for 6 hrs by NF-kappaB-luciferase reporter gene assay; assay type: cell-based
T1 sequence (whole entry): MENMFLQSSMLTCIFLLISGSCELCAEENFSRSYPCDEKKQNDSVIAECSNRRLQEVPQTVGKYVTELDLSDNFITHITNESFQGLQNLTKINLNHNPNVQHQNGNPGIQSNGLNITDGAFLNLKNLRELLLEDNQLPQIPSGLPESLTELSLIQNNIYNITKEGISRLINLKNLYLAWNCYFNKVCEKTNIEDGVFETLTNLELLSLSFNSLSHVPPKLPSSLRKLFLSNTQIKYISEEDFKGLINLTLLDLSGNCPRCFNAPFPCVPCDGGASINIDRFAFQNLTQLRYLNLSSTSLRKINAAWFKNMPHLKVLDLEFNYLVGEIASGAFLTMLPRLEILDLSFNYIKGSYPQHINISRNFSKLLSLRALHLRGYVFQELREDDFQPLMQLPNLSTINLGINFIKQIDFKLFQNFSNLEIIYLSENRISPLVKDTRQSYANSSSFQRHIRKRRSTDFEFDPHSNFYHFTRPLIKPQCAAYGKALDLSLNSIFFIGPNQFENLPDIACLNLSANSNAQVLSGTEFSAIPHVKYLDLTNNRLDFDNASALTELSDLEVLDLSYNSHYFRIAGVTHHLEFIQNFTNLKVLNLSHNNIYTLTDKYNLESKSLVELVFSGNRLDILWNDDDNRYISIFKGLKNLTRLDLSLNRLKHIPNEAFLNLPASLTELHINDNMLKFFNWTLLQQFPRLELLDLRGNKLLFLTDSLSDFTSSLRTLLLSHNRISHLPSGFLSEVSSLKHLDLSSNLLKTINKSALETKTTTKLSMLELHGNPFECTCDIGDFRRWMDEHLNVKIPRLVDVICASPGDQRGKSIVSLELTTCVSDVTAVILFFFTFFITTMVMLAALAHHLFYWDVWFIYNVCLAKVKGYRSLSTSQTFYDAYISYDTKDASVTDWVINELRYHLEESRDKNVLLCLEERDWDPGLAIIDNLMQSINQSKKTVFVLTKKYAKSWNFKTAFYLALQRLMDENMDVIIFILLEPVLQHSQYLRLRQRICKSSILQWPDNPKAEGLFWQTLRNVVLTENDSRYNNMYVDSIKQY

Cytochrome P450 2D6 = Cytochrome P450 2D6 (Homo sapiens, UniProt P10635); assay: Inhibition of CYP2D6 (unknown origin); assay type: ADME
Chain of Cytochrome P450 2D6 (P10635 whole entry): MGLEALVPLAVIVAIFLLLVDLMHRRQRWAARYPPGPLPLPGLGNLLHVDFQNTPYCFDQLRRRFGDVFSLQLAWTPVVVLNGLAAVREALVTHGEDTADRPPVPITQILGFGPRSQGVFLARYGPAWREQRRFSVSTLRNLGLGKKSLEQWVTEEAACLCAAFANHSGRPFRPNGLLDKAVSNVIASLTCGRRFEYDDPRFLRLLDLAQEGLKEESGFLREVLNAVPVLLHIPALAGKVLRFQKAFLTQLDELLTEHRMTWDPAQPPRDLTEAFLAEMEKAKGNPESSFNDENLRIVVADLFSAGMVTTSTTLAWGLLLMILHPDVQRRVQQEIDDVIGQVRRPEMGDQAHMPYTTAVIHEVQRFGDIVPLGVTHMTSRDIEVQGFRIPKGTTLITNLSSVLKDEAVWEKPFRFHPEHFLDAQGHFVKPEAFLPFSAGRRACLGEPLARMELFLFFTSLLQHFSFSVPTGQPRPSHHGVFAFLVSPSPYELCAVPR

[2] = Cytotoxicity against HEK293 cells assessed as reduction in cell viability after 6 hrs by ATP lite assay; assay type: cell-based; conditions: human
[3] = target: Voltage-gated inwardly rectifying potassium channel KCNH2 (Homo sapiens, UniProt Q12809); assay: Inhibition of radioligand binding to human ERG expressed in HEK293 cell membranes by scintillation counting method
Chain of Voltage-gated inwardly rectifying potassium channel KCNH2 (Q12809 whole entry): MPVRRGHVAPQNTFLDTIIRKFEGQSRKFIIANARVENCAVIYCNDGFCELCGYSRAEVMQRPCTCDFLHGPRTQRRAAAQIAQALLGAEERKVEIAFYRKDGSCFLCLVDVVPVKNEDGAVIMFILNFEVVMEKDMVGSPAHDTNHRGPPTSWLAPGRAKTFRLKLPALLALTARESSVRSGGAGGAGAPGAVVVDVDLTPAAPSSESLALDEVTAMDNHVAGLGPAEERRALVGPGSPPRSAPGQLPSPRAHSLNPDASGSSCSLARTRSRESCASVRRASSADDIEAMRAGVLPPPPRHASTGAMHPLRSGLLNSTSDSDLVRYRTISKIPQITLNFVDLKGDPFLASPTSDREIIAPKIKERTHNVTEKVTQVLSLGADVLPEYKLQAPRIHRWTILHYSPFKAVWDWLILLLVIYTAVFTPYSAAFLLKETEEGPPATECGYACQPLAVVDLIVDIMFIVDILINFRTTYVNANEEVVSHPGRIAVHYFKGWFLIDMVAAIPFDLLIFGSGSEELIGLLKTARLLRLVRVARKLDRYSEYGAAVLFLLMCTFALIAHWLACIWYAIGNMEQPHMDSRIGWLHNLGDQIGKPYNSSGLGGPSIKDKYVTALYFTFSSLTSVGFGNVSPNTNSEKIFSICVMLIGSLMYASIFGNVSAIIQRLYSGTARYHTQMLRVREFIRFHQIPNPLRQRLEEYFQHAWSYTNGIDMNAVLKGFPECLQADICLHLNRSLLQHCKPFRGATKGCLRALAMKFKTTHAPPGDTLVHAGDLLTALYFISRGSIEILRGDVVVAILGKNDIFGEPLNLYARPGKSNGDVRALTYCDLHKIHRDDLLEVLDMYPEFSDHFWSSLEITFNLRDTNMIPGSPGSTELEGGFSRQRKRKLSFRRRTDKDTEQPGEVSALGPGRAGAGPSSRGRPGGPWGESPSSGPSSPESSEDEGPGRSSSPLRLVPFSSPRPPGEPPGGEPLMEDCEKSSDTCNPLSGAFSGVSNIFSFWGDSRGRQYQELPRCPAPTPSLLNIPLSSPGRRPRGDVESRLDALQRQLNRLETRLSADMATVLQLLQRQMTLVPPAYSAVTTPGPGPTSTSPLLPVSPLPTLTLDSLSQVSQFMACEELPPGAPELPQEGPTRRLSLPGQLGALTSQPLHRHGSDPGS

[4] = Metabolic stability in human liver microsomes assessed as compound metabolized at 1 uM after 15 mins; assay type: ADME, microsome; conditions: read-out: Drug metabolism
How it was run: (§1)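 Mouse (M) or human (H) liver microsomes incubated with compound at 1 μM; percent metabolized after 15 min.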

[5] = target: T2, Toll-like receptor 7 (Homo sapiens) (UniProt Q9NYK1); assay: Agonist activity at human TLR7 expressed in HEK293 cells assessed as induction of receptor activation incubated for 6 hrs by NF-kappaB-luciferase reporter gene assay; assay type: cell-based
T2 sequence (whole entry): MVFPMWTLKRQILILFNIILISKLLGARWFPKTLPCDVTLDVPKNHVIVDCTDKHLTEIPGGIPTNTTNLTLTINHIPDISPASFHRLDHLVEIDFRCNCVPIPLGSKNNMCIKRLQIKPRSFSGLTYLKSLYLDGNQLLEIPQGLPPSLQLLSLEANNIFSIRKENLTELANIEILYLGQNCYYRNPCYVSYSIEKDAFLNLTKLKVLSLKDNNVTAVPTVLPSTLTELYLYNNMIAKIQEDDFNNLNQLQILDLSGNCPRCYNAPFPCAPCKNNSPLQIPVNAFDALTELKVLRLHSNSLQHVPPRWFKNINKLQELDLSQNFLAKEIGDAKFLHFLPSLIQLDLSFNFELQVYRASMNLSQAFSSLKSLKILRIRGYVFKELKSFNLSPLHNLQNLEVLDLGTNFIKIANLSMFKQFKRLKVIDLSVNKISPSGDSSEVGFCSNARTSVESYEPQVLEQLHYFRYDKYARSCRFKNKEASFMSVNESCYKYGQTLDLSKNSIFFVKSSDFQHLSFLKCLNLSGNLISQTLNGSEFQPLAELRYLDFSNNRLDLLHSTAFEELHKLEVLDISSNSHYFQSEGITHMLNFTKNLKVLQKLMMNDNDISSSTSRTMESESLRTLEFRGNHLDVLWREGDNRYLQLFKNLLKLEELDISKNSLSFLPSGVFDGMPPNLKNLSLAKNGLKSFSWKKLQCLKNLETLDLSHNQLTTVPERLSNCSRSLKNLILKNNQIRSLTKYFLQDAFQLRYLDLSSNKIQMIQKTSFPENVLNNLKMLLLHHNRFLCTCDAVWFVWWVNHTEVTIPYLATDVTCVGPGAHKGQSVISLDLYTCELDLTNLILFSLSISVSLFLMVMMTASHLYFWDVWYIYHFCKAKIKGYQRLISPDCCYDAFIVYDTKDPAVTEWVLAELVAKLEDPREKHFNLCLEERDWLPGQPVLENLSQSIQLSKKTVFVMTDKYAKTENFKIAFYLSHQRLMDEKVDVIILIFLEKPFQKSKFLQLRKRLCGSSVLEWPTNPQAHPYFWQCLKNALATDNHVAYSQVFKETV
How it was run: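 HEK cell-based assay using a wild-type TLR7 expression vector; a parallel TLR8 vector construct served for selectivity. Results are expressed as lowest effective concentration (LEC), averaged over independent experiments where determined two or more times. A separate HEK 293 cytotoxicity (TOX) assay gave CC50 alongside.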

[6] = target: Alpha-1A adrenergic receptor; assay: Inhibition of alpha-1A adrenergic receptor (unknown origin)
[7] = target: T2, Toll-like receptor 7 (Homo sapiens); assay: Agonist activity at TLR7 in human PBMC assessed as suppression of HCV replicon replication in human HuH7 luc/neo cells harboring RNA encoding bicistronic expression construct comprising wild type HCV type 1b NS3-NS5B regions exposed to conditioned media from compound treated PBMCs after 24 hrs by luciferase reporter gene assay; assay type: cell-based
How it was run: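 Human PBMCs were incubated with compound. Their medium was then transferred onto an HCV replicon system, so the antiviral read-out reflects interferon and cytokines the PBMCs induced. Values are reported as lowest effective concentration (LEC), averaged when determined in two or more independent experiments.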

D(1A) dopamine receptor = D(1A) dopamine receptor (Homo sapiens, UniProt P21728); assay: Inhibition of dopamine D1 receptor (unknown origin)
Chain of D(1A) dopamine receptor (P21728 whole entry): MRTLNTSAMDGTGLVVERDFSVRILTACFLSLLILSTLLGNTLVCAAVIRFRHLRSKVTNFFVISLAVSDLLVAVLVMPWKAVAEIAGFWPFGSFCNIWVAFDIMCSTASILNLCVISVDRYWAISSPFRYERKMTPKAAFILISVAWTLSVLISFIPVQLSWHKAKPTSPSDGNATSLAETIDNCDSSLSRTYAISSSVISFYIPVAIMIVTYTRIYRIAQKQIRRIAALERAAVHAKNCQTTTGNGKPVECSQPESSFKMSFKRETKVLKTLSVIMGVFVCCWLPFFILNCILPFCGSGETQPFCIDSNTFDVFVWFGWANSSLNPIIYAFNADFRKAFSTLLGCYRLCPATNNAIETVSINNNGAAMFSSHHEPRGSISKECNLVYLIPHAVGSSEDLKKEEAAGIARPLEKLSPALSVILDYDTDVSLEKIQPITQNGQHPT

[8] = target: 5-hydroxytryptamine receptor 2A (Homo sapiens, UniProt P28223); assay: Inhibition of 5-HT2A receptor (unknown origin)
Chain of 5-hydroxytryptamine receptor 2A (P28223 whole entry): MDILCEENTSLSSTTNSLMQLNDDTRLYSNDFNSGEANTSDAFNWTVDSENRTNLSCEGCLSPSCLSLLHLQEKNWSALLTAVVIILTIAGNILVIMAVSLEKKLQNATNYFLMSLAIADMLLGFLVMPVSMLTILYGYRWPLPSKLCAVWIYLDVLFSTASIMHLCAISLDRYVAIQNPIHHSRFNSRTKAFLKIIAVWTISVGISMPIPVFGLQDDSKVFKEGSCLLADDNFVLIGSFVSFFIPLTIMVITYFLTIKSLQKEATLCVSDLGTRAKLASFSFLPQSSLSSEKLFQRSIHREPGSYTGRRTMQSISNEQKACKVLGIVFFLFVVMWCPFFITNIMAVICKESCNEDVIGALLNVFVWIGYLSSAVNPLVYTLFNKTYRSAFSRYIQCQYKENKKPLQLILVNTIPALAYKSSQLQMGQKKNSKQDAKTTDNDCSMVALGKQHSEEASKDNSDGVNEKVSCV

[9] = Metabolic stability in mouse liver microsomes assessed as compound metabolized at 1 uM after 15 mins; assay type: ADME, microsome; conditions: read-out: Drug metabolism; how it was run: as §1

CCC[C@@H](CCO)Nc1nc(N)nc2cc(OC)ccc12
MEC [1]: 0.13 µM | IC50 (Cytochrome P450 2D6): 600 nM | CC50 at 6 h [2]: > 24000 nM | IC50 [3]: > 10000 nM | metabolised at 0.25 h, 1 µM [4]: 35% | MEC [5]: 0.2 µM | IC50 [6]: 2340 nM | MEC [7]: 0.5 µM | IC50 (D(1A) dopamine receptor): 5750 nM | IC50 [8]: 1780 nM | metabolised at 0.25 h, 1 µM [9]: 65%
